Measurements: ChEMBL document CHEMBL3124809, “Back pocket flexibility provides group II p21-activated kinase (PAK) selectivity for type I 1/2 kinase inhibitors” (J Med Chem, 2014)

Assays:
[1] = target: T1, Serine/threonine-protein kinase PAK 4 (Homo sapiens, UniProt O96013); assay: Binding affinity to N-terminal GST-tagged recombinant human PAK4 kinase domain expressed in Escherichia coli using KKRNRRLSVA as substrate preincubated for 10 mins followed by ATP addition measured after 60 mins by FRET-based Z'Lyte assay
Target sequence in this assay (O96013 whole entry, the tested form may be a part): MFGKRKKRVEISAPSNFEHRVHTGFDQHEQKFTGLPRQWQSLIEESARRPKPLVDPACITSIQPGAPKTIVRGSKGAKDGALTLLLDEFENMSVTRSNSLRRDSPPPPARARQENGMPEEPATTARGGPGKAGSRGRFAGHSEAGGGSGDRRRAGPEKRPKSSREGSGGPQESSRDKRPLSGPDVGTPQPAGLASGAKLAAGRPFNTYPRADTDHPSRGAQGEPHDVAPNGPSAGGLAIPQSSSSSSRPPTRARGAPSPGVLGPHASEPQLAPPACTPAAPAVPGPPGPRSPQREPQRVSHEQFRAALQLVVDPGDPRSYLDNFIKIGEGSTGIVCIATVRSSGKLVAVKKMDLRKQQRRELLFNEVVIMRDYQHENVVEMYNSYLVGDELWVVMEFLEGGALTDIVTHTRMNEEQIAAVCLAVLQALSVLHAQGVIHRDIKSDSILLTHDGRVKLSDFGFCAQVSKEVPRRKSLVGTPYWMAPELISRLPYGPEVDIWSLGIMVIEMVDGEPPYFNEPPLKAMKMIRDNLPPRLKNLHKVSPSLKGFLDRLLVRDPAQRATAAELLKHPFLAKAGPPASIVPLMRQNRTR

[2] = target: Serine/threonine-protein kinase PAK 1 (Homo sapiens, UniProt Q13153); assay: Binding affinity to N-terminal GST-His-tagged recombinant human PAK1 kinase domain expressed in Escherichia coli BL21 using KKRNRRLSVA as sustrate preincubated for 10 mins followed by ATP addition measured after 60 mins by FRET-based Z'Lyte assay
[3] = target: Mitogen-activated protein kinase kinase kinase kinase 4 (Homo sapiens) (UniProt O95819); assay: Inhibition of MAP4K4 (unknown origin) at 1 uM
[4] = target: T1, Serine/threonine-protein kinase PAK 4; assay: Inhibition of PAK4 (unknown origin) at 1 uM
Target sequence in this assay (O96013 whole entry, looked up, the tested form may be a part): as the sequence (O96013 whole entry, the tested form may be a part) above

[5] = target: Mitogen-activated protein kinase kinase kinase 14 (Homo sapiens) (UniProt Q99558); assay: Inhibition of NIK (unknown origin) at 1 uM
[6] = target: Mitogen-activated protein kinase kinase kinase kinase 5 (Homo sapiens) (UniProt Q9Y4K4); assay: Inhibition of KHS1 (unknown origin) at 1 uM
[7] = target: Misshapen-like kinase 1 (Homo sapiens) (UniProt Q8N4C8); assay: Inhibition of MINK1 (unknown origin) at 1 uM
[8] = target: T2, Tyrosine-protein kinase JAK3 (Homo sapiens) (UniProt P52333); assay: Inhibition of JAK3 (unknown origin) at 1 uM
T2 sequence (whole entry): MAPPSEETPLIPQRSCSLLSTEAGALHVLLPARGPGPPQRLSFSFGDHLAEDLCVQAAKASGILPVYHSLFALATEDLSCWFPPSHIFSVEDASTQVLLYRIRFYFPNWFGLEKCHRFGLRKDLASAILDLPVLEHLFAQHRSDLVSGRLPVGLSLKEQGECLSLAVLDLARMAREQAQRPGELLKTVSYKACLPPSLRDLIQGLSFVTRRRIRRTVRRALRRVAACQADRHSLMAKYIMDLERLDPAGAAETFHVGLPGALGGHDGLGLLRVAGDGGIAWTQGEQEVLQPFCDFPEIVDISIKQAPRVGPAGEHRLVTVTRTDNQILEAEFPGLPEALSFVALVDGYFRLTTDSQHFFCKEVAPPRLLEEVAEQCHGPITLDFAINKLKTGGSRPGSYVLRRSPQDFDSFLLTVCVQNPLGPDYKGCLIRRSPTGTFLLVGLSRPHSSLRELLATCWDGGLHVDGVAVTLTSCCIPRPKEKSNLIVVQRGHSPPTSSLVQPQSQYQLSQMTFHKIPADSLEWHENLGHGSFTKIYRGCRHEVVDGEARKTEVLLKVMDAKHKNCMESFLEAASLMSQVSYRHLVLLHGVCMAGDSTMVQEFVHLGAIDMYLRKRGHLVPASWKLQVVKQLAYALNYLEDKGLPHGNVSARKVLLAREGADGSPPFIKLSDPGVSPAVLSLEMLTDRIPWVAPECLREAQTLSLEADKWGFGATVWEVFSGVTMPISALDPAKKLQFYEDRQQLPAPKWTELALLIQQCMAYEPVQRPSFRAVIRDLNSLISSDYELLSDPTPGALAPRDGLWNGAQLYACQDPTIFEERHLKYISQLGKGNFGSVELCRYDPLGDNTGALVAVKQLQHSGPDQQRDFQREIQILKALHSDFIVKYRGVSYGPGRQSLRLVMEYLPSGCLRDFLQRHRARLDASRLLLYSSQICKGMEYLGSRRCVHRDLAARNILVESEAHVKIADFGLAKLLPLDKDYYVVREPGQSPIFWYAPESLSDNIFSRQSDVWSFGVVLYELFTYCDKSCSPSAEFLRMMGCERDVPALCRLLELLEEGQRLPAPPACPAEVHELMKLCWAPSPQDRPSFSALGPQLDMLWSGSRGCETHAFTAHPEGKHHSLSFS

[9] = Cytotoxicity against human MDA-MB-436 cells assessed as reduction in cell viability after 24 to 48 hrs by Celltiter-glo luminescence assay; format: functional, cell-based
Method in brief: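 Cells sparsely plated in 96-well plates and allowed to adhere, then given DMSO or compound (0.1, 1, 10, 50 μM) for 24 and 48 h. Metabolically active cells quantified by CellTiter-Glo luminescence. MDA-MB-436 grown in DMEM/10% FBS; MCF10A PIK3CA (one endogenous H1047R allele) in DMEM/F12 with 5% horse serum, insulin, hydrocortisone.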

Chain of Serine/threonine-protein kinase PAK 1 (Q13153 whole entry, the tested form may be a part): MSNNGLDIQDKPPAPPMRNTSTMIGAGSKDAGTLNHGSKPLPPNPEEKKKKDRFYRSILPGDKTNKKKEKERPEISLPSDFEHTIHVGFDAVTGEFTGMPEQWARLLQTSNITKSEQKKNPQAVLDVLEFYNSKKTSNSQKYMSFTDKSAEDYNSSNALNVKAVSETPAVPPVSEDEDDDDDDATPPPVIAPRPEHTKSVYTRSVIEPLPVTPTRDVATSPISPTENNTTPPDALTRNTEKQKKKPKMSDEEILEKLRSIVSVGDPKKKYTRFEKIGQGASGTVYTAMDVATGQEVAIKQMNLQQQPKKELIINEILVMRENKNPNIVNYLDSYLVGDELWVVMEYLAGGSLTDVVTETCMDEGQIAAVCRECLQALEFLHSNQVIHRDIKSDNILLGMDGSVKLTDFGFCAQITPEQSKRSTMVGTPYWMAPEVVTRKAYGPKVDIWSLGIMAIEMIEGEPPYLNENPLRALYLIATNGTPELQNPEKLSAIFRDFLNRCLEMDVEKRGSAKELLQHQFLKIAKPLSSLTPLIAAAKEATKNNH
Chain of Mitogen-activated protein kinase kinase kinase kinase 4 (Homo sapiens) (O95819 2-1239 limits assumed): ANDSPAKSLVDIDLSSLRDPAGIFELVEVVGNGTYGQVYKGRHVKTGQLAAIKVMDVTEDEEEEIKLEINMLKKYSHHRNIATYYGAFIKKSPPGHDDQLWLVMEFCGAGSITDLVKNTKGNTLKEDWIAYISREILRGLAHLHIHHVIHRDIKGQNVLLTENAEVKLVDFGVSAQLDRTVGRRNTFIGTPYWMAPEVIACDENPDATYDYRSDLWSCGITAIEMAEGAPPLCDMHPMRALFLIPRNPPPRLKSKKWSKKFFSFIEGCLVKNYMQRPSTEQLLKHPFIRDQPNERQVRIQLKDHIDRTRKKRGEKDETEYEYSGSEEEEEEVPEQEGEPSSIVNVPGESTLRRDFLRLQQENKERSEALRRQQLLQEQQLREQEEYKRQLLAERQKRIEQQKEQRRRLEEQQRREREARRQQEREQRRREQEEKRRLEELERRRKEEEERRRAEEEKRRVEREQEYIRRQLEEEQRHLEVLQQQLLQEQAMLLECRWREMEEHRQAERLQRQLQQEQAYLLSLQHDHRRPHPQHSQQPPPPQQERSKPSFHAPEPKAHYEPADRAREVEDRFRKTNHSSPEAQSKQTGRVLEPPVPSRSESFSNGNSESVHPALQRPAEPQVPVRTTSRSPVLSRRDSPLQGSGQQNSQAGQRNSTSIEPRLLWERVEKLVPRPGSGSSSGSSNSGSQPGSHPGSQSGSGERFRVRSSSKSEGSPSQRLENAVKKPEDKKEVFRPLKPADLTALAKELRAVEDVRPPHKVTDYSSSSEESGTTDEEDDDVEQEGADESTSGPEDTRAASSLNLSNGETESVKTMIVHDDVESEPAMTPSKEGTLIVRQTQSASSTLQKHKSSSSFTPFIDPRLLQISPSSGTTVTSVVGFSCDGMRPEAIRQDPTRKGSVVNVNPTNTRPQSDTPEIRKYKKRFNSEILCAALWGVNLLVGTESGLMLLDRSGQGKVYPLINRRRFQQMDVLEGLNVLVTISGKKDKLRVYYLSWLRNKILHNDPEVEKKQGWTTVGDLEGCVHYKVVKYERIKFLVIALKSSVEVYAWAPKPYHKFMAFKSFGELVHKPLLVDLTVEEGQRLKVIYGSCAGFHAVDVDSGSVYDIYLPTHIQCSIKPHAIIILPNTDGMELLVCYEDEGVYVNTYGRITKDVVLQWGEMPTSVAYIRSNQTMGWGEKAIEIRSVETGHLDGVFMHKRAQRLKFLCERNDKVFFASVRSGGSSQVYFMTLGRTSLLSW
Chain of Mitogen-activated protein kinase kinase kinase kinase 5 (Homo sapiens) (Q9Y4K4 whole entry, looked up): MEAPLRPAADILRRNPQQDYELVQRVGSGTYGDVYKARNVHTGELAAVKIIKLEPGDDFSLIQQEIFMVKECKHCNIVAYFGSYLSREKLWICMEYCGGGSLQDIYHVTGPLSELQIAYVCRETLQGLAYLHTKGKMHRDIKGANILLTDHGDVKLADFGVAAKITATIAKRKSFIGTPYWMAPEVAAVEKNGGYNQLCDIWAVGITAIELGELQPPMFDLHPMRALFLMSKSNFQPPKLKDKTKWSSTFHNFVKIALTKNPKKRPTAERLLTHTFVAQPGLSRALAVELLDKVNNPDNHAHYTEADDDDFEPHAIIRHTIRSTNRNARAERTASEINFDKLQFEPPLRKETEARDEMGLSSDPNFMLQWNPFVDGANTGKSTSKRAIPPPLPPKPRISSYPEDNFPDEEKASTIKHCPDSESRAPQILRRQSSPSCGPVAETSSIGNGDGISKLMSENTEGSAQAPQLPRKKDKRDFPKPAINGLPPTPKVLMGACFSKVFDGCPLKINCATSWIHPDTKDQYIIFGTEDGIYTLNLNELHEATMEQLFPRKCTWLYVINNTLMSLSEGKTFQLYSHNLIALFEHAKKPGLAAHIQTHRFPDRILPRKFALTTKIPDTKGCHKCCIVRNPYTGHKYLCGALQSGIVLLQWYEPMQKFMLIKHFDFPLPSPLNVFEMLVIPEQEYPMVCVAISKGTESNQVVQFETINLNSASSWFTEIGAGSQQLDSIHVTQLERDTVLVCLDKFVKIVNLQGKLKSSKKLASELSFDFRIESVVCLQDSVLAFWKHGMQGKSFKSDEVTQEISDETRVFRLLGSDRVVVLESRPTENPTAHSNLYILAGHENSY
Chain of Mitogen-activated protein kinase kinase kinase 14 (Homo sapiens) (Q99558 whole entry, looked up): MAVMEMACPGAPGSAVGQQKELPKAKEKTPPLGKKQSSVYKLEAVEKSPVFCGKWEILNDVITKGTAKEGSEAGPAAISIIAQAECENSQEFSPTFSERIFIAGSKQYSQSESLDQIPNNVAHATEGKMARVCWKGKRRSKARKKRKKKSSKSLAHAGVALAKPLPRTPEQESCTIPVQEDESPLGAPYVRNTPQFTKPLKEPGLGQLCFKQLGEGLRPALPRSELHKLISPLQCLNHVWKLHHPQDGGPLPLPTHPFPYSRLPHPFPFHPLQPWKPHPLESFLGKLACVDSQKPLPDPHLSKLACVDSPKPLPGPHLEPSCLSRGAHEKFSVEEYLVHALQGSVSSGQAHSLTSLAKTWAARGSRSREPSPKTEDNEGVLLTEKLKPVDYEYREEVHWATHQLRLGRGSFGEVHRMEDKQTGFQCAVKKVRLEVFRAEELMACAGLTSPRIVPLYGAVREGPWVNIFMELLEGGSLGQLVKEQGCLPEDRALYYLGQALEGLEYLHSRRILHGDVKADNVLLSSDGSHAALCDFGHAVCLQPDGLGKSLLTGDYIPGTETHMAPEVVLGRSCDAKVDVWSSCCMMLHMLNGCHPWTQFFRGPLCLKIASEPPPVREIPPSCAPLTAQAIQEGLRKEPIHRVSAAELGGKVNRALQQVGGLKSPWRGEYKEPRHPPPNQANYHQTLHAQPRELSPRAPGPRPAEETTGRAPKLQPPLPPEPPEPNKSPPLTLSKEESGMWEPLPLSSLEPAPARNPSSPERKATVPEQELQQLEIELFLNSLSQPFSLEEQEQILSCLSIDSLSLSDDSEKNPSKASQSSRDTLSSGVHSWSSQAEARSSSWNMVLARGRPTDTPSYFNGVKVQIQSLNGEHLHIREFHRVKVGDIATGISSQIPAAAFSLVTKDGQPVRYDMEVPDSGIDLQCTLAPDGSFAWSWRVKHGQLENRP

Compound | Ki [1] [nM] | Ki [2] [nM] | further results
CC(C)(O)C#Cc1ccc2cnn(-c3ccnc(N)n3)c2c1 | 120 | > 4500 | 
Cc1nc2ccc(C#CC(C)(O)CC3CC3)cc2n1-c1ncnc(N)n1 (racemic) | 670 | > 4500 | 
CCNc1nc2ccc(C#CC(C)(C)O)cc2n1-c1ncnc(N)n1 | 60 | > 4500 | 
Cc1nc(Nc2n[nH]c3c2CN(C(=O)N[C@H](CN(C)C)c2ccccc2)C3(C)C)c2sccc2n1 [PF-03758309] |  |  | IC50 [9]: 0.79 nM

Now from value to compound, other results behind:

Ki [1] [nM] | Ki [2] [nM] | Compound | further results
> 2900 | > 4500 | Cc1nc2ccc(C#CC3(O)CCCOC3)cc2n1-c1ncnc(N)n1 (racemic) | 
68 |  | Cc1nc2ccc(C#CC3(O)CCCCC3)cc2n1-c1ncnc(N)n1 | inhibition [3]: 4%; inhibition [4]: 91%; inhibition [5]: 56%; inhibition [6]: 44%; inhibition [7]: 6%; inhibition [8]: -2%
> 2900 | > 4500 | Cc1nc2ccc(C#CC3(O)COC3)cc2n1-c1ncnc(N)n1 | 
> 2900 | > 4500 | Cc1nc2ccc(C#CC(C)(C)CO)cc2n1-c1ncnc(N)n1 | 
